Measurements taken from ChEMBL document CHEMBL3526048, “In vitro metabolism of rivoglitazone, a novel peroxisome proliferator-activated receptor γ agonist, in rat, monkey, and human liver microsomes and freshly isolated hepatocytes” (Drug Metab Dispos, 2011).

Experiments:
Cytochrome P450 2C9 [1] = target: T1, Cytochrome P450 2C9 (Homo sapiens, UniProt P11712); assay: Activity of human CYP2C9 expressed in microsomes isolated from baculovirus infected insect cell assessed as enzyme-mediated 3-(4-((6-methoxy-1-methyl-1H-benzo[d]imidazol-2-yl)methoxy)phenyl)-2-(methylthio)propanoic acid formation at 20 uM after 2 hrs by radio-HPLC/LC-MS/MS analysis in presence of NADPH-generating system/SAM and UDPGA/SAM; assay type: ADME
Liver microsome [2] = assay: Drug metabolism in human liver microsomes assessed as formation of 3-(4-((6-methoxy-1-methyl-1H-benzo[d]imidazol-2-yl)methoxy)phenyl)-2-(methylsulfonyl)propanamide at 20 uM after 2 hrs by radio-HPLC/LC-MS/MS analysis in presence of NADPH-generating system/SAM; assay type: ADME
Cytochrome P450 3A4 = Cytochrome P450 3A4 (Homo sapiens, UniProt P08684); assay: (§1) Activity of human CYP3A4 expressed in microsomes isolated from baculovirus infected insect cell assessed as enzyme-mediated 5-hydroxy-5-(4-((6-methoxy-1-methyl-1H-benzo[d]imidazol-2-yl)methoxy)benzyl)thiazolidine-2,4-dione formation at 20 uM after 2 hrs by radio-HPLC/LC-MS/MS analysis in presence of NADPH-generating system and NADPH-generating system/SAM; assay type: ADME
Liver microsome [3] = assay: Drug metabolism in Sprague-Dawley rat liver microsomes assessed as formation of 2-mercapto-3-(4-((6-methoxy-1-methyl-1H-benzo[d]imidazol-2-yl)methoxy)phenyl)propanoic acid at 20 uM after 2 to 4 hrs by radio-HPLC/LC-MS/MS analysis in presence of UDPGA, UDPGA/SAM and NADPH-generating system; assay type: ADME
[4] = Drug metabolism in cynomolgus monkey liver microsomes assessed as formation of (2S,3S,4S,5R,6R)-6-((1-carboxy-2-(4-((6-methoxy-1-methyl-1H-benzo[d]imidazol-2-yl)methoxy)phenyl)ethylthio)carbonylamino)-3,4,5-trihydroxytetrahydro-2H-pyran-2-carboxylic acid at 20 uM after 4 hrs by radio-HPLC/LC-MS/MS analysis in presence of UDPGA and UDPGA/SAM; assay type: ADME, Macaca fascicularis
Cytochrome P450 2C9 [5] = target: T1, Cytochrome P450 2C9; assay: as §1, with “CYP2C9” for “CYP3A4”; assay type: ADME
Cytochrome P450 1A2 = target: T2, Cytochrome P450 1A2 (Homo sapiens, UniProt P05177); assay: Activity of human CYP1A2 expressed in microsomes isolated from baculovirus infected insect cell assessed as enzyme-mediated (2S,3S,4S,5R,6R)-6-((1-carboxy-2-(4-((6-methoxy-1-methyl-1H-benzo[d]imidazol-2-yl)methoxy)phenyl)ethylthio)carbonylamino)-3,4,5-trihydroxytetrahydro-2H-pyran-2-carboxylic acid formation at 20 uM after 2 hrs by radio-HPLC/LC-MS/MS analysis in presence of NADPH-generating system/SAM; assay type: ADME
T2 sequence (P05177 whole entry): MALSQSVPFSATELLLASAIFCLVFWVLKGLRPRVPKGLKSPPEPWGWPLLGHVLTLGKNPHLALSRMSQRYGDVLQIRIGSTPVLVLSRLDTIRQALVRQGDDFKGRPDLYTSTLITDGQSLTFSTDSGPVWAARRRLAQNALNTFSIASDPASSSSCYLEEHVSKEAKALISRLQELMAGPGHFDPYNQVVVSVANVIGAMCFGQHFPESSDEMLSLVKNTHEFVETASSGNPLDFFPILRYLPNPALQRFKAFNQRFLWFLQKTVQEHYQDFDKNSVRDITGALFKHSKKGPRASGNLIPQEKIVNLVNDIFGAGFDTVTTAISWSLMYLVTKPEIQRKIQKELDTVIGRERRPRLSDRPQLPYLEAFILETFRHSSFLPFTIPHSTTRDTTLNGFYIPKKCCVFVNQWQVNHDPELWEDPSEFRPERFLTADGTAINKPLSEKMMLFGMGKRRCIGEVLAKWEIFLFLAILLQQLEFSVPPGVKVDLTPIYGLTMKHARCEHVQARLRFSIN

[6] = target: T3, UDP-glucuronosyltransferase 1A3 (Homo sapiens, UniProt P35503); assay: Activity of human UGT1A3 expressed in microsomes isolated from baculovirus infected insect cell assessed as enzyme-mediated 3-(4-((6-methoxy-1-methyl-1H-benzo[d]imidazol-2-yl)methoxy)phenyl)-2-(methylsulfonyl)propanamide formation at 20 uM after 4 hrs by radio-HPLC/LC-MS/MS analysis in presence of NADPH-generating system/SAM; assay type: ADME
T3 sequence (P35503 whole entry): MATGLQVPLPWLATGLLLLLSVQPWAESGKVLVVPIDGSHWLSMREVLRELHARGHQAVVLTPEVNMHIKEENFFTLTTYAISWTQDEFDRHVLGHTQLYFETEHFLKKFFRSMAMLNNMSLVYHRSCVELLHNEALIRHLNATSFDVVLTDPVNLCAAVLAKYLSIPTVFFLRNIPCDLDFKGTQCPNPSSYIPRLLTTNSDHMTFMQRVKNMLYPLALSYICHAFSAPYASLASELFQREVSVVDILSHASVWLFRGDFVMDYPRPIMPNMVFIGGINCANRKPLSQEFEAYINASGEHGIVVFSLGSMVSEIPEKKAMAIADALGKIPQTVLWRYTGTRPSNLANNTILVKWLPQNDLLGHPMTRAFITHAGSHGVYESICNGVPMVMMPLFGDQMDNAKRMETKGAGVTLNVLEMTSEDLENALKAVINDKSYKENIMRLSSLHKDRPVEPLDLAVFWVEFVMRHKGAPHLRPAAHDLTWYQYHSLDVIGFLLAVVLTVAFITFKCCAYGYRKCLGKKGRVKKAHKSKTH

[7] = target: T4, UDP-glucuronosyltransferase 1A9 (Homo sapiens, UniProt O60656); assay: Activity of human UGT1A9 expressed in microsomes isolated from baculovirus infected insect cell assessed as enzyme-mediated 2-mercapto-3-(4-((6-methoxy-1-methyl-1H-benzo[d]imidazol-2-yl)methoxy)phenyl)propanoic acid formation at 20 uM after 4 hrs by radio-HPLC/LC-MS/MS analysis in presence of UDPGA; assay type: ADME
T4 sequence (O60656 whole entry): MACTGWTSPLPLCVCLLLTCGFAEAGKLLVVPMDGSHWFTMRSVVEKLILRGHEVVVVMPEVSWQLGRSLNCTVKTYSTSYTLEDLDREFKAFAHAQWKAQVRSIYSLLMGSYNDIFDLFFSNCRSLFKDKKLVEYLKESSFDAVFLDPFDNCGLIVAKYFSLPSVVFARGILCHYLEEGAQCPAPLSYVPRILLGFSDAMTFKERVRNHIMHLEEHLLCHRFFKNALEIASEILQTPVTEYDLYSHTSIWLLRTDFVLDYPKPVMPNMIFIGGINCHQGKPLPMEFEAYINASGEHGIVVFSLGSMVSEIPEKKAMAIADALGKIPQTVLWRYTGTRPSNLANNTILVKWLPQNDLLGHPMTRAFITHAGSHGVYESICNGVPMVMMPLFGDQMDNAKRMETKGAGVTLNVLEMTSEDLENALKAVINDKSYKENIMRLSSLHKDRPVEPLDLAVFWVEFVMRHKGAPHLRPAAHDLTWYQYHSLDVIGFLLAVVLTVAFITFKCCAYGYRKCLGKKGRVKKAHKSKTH

Cytochrome P450 2D6 = Cytochrome P450 2D6 (Homo sapiens, UniProt P10635); assay: Activity of human CYP2D6 expressed in microsomes isolated from baculovirus infected insect cell assessed as enzyme-mediated 2-((4-((2,4-dioxothiazolidin-5-yl)methyl)phenoxy)methyl)-1-methyl-1H-benzo[d]imidazol-6-yl hydrogen sulfate formation at 20 uM after 2 hrs by radio-HPLC/LC-MS/MS analysis; assay type: ADME
Summary of the method: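 Baculovirus-insect-cell microsomes expressing the human CYP (1 mg/ml protein) were incubated with [14C]rivoglitazone (20 μM) in 50 mM potassium phosphate (pH 7.4) or 100 mM Tris-HCl (pH 7.5) with an NADPH-generating system (2 mM NADP+, 20 mM glucose 6-phosphate, 2 units/ml G6PDH, 10 mM MgCl2) for 2 h at 37°C. Insect-cell control supersomes served as the control. Reactions were stopped with acetonitrile, and the concentrated supernatants were analysed by radio-HPLC, LC-MS and LC-MS/MS.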

T1 sequence (P11712 whole entry): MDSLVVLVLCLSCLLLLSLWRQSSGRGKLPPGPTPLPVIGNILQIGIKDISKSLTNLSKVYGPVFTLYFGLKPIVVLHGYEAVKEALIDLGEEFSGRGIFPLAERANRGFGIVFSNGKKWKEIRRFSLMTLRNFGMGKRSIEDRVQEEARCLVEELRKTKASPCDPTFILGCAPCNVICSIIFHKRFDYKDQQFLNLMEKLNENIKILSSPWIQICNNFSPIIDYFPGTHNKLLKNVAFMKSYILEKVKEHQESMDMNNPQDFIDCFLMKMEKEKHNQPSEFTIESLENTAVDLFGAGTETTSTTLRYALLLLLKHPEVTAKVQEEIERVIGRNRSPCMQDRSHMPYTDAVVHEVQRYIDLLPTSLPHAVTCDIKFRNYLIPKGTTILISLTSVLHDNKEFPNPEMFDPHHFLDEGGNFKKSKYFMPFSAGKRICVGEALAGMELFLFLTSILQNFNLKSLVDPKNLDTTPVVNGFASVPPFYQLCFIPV
Sequence of Cytochrome P450 3A4 (P08684 whole entry): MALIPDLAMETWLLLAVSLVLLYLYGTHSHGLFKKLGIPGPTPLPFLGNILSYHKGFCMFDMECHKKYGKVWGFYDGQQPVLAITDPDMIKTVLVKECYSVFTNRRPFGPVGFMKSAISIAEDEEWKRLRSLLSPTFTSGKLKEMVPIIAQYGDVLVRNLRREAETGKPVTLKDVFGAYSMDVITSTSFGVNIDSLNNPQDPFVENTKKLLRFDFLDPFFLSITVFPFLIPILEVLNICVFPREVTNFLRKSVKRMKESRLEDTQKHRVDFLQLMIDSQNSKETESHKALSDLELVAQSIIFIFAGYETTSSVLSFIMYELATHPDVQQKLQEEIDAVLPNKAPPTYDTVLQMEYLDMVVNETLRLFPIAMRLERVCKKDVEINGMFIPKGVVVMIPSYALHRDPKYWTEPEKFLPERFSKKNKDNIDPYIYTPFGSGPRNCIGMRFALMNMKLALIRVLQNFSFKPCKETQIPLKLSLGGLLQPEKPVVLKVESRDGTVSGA
Sequence of Cytochrome P450 2D6 (P10635 whole entry): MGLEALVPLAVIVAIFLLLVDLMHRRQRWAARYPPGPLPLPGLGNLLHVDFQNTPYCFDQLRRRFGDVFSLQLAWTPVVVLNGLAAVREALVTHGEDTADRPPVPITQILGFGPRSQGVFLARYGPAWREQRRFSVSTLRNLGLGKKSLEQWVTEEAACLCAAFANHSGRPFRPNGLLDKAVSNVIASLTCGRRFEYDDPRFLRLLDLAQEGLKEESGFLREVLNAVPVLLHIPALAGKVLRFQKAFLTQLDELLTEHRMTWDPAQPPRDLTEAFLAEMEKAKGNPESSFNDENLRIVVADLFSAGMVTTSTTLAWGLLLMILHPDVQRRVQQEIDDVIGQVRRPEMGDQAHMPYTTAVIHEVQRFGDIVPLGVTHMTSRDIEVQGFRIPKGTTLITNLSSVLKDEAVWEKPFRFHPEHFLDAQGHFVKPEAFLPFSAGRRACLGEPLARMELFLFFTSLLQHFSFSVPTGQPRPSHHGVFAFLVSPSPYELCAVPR

- Drug metabolism (Cytochrome P450 2C9 [1]): metabolite_not_detected
- Drug metabolism (Liver microsome [2]): metabolite_detected
- Drug metabolism (Cytochrome P450 3A4): metabolite_detected
- Drug metabolism (Liver microsome [3]): metabolite_detected
- Drug metabolism [4]: metabolite_detected
- Drug metabolism (Cytochrome P450 2C9 [5]): metabolite_detected
- Drug metabolism (Cytochrome P450 1A2): metabolite_not_detected
- Drug metabolism [6]: metabolite_not_detected
- Drug metabolism [7]: metabolite_not_detected
- Drug metabolism (Cytochrome P450 2D6): metabolite_not_detected
Compound: COc1ccc2nc(COc3ccc(C[14CH]4SC(=O)NC4=O)cc3)n(C)c2c1.Cl (racemic)
